Screens (PubChem BioAssay)
INS-1E GSIS act: primary screen for activators of insulin secretion dependent on glucose, INS-1E cells, GLuc reporter luminescence | INS-1E GLuc reporter insulin secretion, 2-3 h | activation, % at 16.6 µM | actives 0.61% (n = 370,000);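 active = lowest replicate activation of at least 40%, so every replicate reaches that level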
RAD54 inh: blocks human RAD54 Holliday junction branch migration | Q92698 | FAM/BHQ fluorescence | inhibition, % at 10.4 µM | actives 0.14% (n = 360,000);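 active = mean normalized replicate activity at least 40 and at least half of replicates scoring 40 or more; inconclusive = only one of the two criteria met; inactive = mean below 40 and under half of replicates reaching 40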;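 note: inhibitors cause a drop in the FAM fluorescence signal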
RAD52 inh: RAD52 (human) annealing inhibition; P43351; actives 0.46% (n = 360,000); recombinant RAD52 DNA annealing, FRET fluorescence; AID 651710; inhibition, % at 18.7 µM;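 active = every replicate showing at least 50% inhibition; inconclusive = mean inhibition at least 50% but not in every replicate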
MLL AF4-AF9 inh: blocks AF4 peptide binding to human AF9; P42568; AlphaScreen, biotin-AF4 peptide binding to FLAG-AF9; inhibition, % at 10 µM; actives 0.47% (n = 350,000);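 active = every replicate reaching a set inhibition limit, whatever the replicate mean, cut at about 25% in these data; inconclusive = mean inhibition reaches that limit but some replicates miss it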
Ecoli rRNA inh: inhibits bacterial ribosomal RNA function over humanized ribosomes; GFP signal change (wild-type ribosome), % (test concentration not listed); AID 720706; actives 1.6% (n = 350,000); E. coli WT GFP vs humanized-ribosome RFP mutants, fluorescence, 24 h; stronger effect = lower value; DMSO median 0, no signal -100;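 active = significant combined selectivity score with lowered wild-type GFP, culture density cut under 30%, mutant RFP and density less affected; inactive = any of these conditions unmet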
E-selectin induc: induces E-selectin expression in human endothelial cells; P16581; HUVEC E-selectin immunofluorescence imaging; normalized: neutral wells 0, TNF-alpha wells 100; activation, % at 7.58 µM; actives 0.37% (n = 260,000);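 active = mean E-selectin-positive cell signal at least 10% of the positive control, reached in at least 60% of replicates, without over 20% cell loss; inconclusive = no rule given, readout overlaps actives, possibly toxicity-flagged; inactive = the rest, including those meeting only one limit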
Target sequence (P16581 whole entry, looked up): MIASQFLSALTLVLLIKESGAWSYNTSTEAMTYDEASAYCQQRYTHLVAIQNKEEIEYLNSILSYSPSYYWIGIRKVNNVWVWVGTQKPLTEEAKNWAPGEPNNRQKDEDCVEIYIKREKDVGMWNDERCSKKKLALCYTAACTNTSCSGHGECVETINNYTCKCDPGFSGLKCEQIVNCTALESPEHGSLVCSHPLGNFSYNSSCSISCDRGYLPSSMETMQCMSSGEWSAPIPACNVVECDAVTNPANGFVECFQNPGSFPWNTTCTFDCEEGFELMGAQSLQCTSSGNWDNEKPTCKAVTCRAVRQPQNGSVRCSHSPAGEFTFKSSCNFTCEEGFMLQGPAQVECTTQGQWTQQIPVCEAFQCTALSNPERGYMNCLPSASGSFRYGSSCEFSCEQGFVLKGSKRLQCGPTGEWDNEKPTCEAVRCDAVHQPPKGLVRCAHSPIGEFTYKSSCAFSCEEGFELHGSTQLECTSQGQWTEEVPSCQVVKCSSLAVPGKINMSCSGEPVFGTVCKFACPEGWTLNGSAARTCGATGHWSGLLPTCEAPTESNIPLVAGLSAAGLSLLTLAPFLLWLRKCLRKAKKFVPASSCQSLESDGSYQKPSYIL
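System: HUVEC / Compound: single concentration / Signal: immunofluorescence imaging / Read-out: percent E-selectin-positive cells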
DNA binder FP: counter-screen for RAD52 inhibitors: DNA binding compounds; shares compounds with RAD52 inh; AC50, µM; actives 8% (n = 1,000); Salmon sperm DNA/acridine orange FP displacement;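 active = fitted half-maximal concentration for signal loss at or below twice the highest dose tested, in every separate run, actives reach about 64 µM in these data; inconclusive = runs disagree, or flat partial signal loss, or poor fit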
Numbers stand for hits; ! = a repeat was not active. In the library only some 2.6% were active in any assay of this set; here they are far more common.

`CCOC(=O)c1c(CN(C)C)n(-c2ccccc2)c2cc(Br)c(OC)cc12` gave INS-1E GSIS act inactive, RAD54 inh inactive, RAD52 inh inactive, MLL AF4-AF9 inh inactive, Ecoli rRNA inh inactive and E-selectin induc inactive.
Screening COc1ccc(/C=N/NC(=O)c2cc(OC)c(OC)c(OC)c2)cc1CN1CCc2cc(OC)c(OC)cc2C1C (stereo unspecified) returned INS-1E GSIS act inactive, RAD52 inh 53, MLL AF4-AF9 inh inactive, Ecoli rRNA inh inactive, E-selectin induc inactive and DNA binder FP inactive.
Screening CC(C)Oc1cc(F)ccc1-c1cc(C(=O)NCC2CCCCC2)[nH]n1 returned INS-1E GSIS act inactive, RAD54 inh inactive, RAD52 inh inactive, MLL AF4-AF9 inh inactive, Ecoli rRNA inh inactive and E-selectin induc inactive.
CO[C@H]1CN(C)C(=O)c2cc(NC(C)=O)ccc2OC[C@H](C)N(C(=O)c2ccncc2)C[C@H]1C was read as INS-1E GSIS act inactive, RAD54 inh inactive, RAD52 inh inactive, MLL AF4-AF9 inh inactive, Ecoli rRNA inh inactive and E-selectin induc inactive.
COc1ccc(NC(=O)Nc2ccc3c(c2)C(=O)N([C@H](C)CO)C[C@H](C)[C@H](CN(C)Cc2ccc(C(F)(F)F)cc2)OCCCC[C@@H](C)O3)cc1 was read as INS-1E GSIS act inactive, RAD54 inh inactive, RAD52 inh inactive, MLL AF4-AF9 inh inactive, Ecoli rRNA inh inactive and E-selectin induc inactive.
For NCCCCc1ccc2ccc3cccc4ccc1c2c34 the results were INS-1E GSIS act inactive, RAD54 inh inactive, RAD52 inh 52.7, MLL AF4-AF9 inh inactive, Ecoli rRNA inh -18.6, E-selectin induc inactive and DNA binder FP inactive.
Screening O=C(C[C@@H]1CC[C@H]2[C@@H](COC[C@H](O)CN2CC2CCCC2)O1)NCc1ccc(Cl)cc1 returned INS-1E GSIS act inactive, RAD52 inh inactive, MLL AF4-AF9 inh inactive, Ecoli rRNA inh inactive and E-selectin induc inactive.
Screening COCCNC(=S)N1CCC(c2nc(-c3ccc(N(C)C)cc3)no2)CC1 returned INS-1E GSIS act inactive.
NCCCC[C@H]1CN=C(N)N1CCC12CC3CC(CC(C3)C1)C2 was read as INS-1E GSIS act inactive, RAD54 inh inactive, RAD52 inh 57, MLL AF4-AF9 inh inactive, Ecoli rRNA inh inactive, E-selectin induc inactive and DNA binder FP inactive.
`COc1ccc2cc3[n+](cc2c1OC)CCc1cc2c(cc1-3)OCO2` gave INS-1E GSIS act inactive, RAD54 inh 72.4, RAD52 inh 75.4, MLL AF4-AF9 inh inactive, Ecoli rRNA inh inactive, E-selectin induc inactive and DNA binder FP inactive.
For OC(c1ccccc1)(c1ccccc1)C1CCN(CCCOc2ccccc2Cl)CC1 the results were INS-1E GSIS act inactive, RAD52 inh 55, MLL AF4-AF9 inh inactive, Ecoli rRNA inh inactive, E-selectin induc inactive and DNA binder FP inactive.
Screening Cc1noc(C)c1NC(=O)Nc1ccc2c(c1)C(=O)N([C@H](C)CO)C[C@H](C)[C@H](CN(C)C(=O)Nc1cccc3ccccc13)OCCCC[C@H](C)O2 returned INS-1E GSIS act inactive, RAD54 inh inactive, Ecoli rRNA inh inactive and E-selectin induc inactive.
For Cc1nnc(NC(=O)CSc2nnc(CNC(=O)c3ccccc3F)n2C(C)C)s1 the results were INS-1E GSIS act inactive, RAD52 inh inactive, MLL AF4-AF9 inh inactive and Ecoli rRNA inh inactive.
Screening NCCCC[C@H]1CNC(=S)N1CCCCC1CCCCC1 returned INS-1E GSIS act inactive, RAD54 inh inactive, RAD52 inh 85.6, MLL AF4-AF9 inh inactive, Ecoli rRNA inh inactive, E-selectin induc inactive and DNA binder FP inactive.
`Cc1cc(N2CCCC2)nc2ccc(NC(=S)NCCCOC(C)C)cc12` gave INS-1E GSIS act inactive, RAD52 inh 57.6, MLL AF4-AF9 inh inactive, Ecoli rRNA inh inactive and DNA binder FP inactive.
COc1cc(C(=O)OCCN2CCCCC2)ccc1O was read as RAD54 inh inactive.
For C[C@H](CO)N1C[C@H](C)[C@H](CN(C)S(=O)(=O)c2ccc(Cl)cc2)Oc2ccc(NC(=O)Nc3ccc4c(c3)OCO4)cc2CC1=O the results were INS-1E GSIS act inactive, RAD54 inh inactive, RAD52 inh inactive, MLL AF4-AF9 inh inactive, Ecoli rRNA inh inactive and E-selectin induc inactive.
CN1CCN(c2ccc(Nc3ccnc4cc(Cl)ccc34)cc2)CC1 was read as INS-1E GSIS act inactive, RAD54 inh 52.7, RAD52 inh 87.8, MLL AF4-AF9 inh inactive, Ecoli rRNA inh inactive and DNA binder FP inactive.
`CC(C)c1ccc(CNc2nc(NCC3CC3)nc3ccsc23)cc1` gave INS-1E GSIS act inactive, RAD54 inh inactive, RAD52 inh 71.1, MLL AF4-AF9 inh inactive, Ecoli rRNA inh inactive, E-selectin induc inactive and DNA binder FP inactive.
For C[C@H](CO)N1C[C@H](C)[C@H](CN(C)S(=O)(=O)c2cn(C)cn2)OCCCC[C@H](C)Oc2ccc(NS(=O)(=O)c3ccccc3)cc2C1=O the results were INS-1E GSIS act inactive, RAD54 inh inactive, RAD52 inh inactive, MLL AF4-AF9 inh inactive, Ecoli rRNA inh inactive and E-selectin induc inactive.
C[C@H](CO)N1C[C@H](C)[C@@H](CN(C)S(C)(=O)=O)Oc2cc(-c3ccccc3)ccc2S1(=O)=O was read as INS-1E GSIS act inactive, RAD54 inh inactive, RAD52 inh inactive, MLL AF4-AF9 inh inactive, Ecoli rRNA inh inactive and E-selectin induc inactive.
For Cc1c(CCOC(=O)c2cc([N+](=O)[O-])cc([N+](=O)[O-])c2)sc[n+]1CC(=O)c1ccc(Br)cc1 the results were INS-1E GSIS act inactive, RAD52 inh 94, MLL AF4-AF9 inh inactive, Ecoli rRNA inh inactive and DNA binder FP inactive.
For CCn1c(SCC(N)=O)nc2sc3c(c2c1=O)CCN(C)C3 the results were RAD54 inh inactive, RAD52 inh 56.0, MLL AF4-AF9 inh inactive, Ecoli rRNA inh inactive, E-selectin induc inactive and DNA binder FP inactive.
`CN1C(=O)NC(c2ccc(O)cc2)C2=C1CN(c1ccc(O)cc1)C2=O` (stereo unspecified) gave INS-1E GSIS act inactive, RAD52 inh inactive, MLL AF4-AF9 inh inactive and Ecoli rRNA inh inactive.
`CCOC(=O)c1c(C)n(CC(O)CN(C)C)c2cc(Br)c(OC)cc12` (stereo unspecified) gave INS-1E GSIS act inactive, RAD52 inh 85, MLL AF4-AF9 inh inactive, Ecoli rRNA inh inactive, E-selectin induc inactive and DNA binder FP inactive.
`COc1cccc2sc3ccc(C#CC4(N)CCCCC4)cc3c(=O)c12` gave RAD54 inh inconclusive, RAD52 inh 90, MLL AF4-AF9 inh inactive, Ecoli rRNA inh inactive and DNA binder FP inactive.
For NCCCC[C@H]1CNC(=S)N1CCc1cc(C(F)(F)F)cc(C(F)(F)F)c1 the results were RAD54 inh inactive, RAD52 inh 66.7, MLL AF4-AF9 inh inactive, Ecoli rRNA inh inactive, E-selectin induc inactive and DNA binder FP inactive.
